From ChEMBL document CHEMBL4257511, “Effect of N-1 arylation of monastrol on kinesin Eg5 inhibition in glioma cell lines” (Medchemcomm, 2018)
The source made the active and inactive calls. The calls are words filed in the database; no cut-off is given here.

Key:
U138-MG [1] = experiment: Induction of necrosis in human U138MG cells at 200 uM after 48 hrs by Annexin V/propidium iodide staining based flow cytometry; type: functional, cell-based
Outline: (§1)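 After 48 h exposure (U138: 150 or 200 μM; C6: 50 or 100 μM), cells washed twice in cold PBS pH 7.4 and counted. 10^5 cells stained with FITC-annexin V and PI in binding buffer, 15 min at room temperature in the dark, then read by two-colour flow cytometry. Early apoptotic annexin+/PI−, late apoptotic annexin+/PI+, necrotic annexin−/PI+.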

C6 [2] = experiment: Induction of apoptosis in rat C6 cells at 100 uM after 48 hrs by Annexin V/propidium iodide staining based flow cytometry; type: functional, cell-based; outline: as §1
[3] = molecular target: T1, Kinesin family member 11 (Rattus norvegicus) (UniProt F1MAB8); experiment: Inhibition of EG5 in rat C6 cells assessed as monopolar spindle formation at 100 uM after 24 hrs by Hoechst staining based immunofluorescence microscopic method; type: cell-based
T1 sequence (whole entry): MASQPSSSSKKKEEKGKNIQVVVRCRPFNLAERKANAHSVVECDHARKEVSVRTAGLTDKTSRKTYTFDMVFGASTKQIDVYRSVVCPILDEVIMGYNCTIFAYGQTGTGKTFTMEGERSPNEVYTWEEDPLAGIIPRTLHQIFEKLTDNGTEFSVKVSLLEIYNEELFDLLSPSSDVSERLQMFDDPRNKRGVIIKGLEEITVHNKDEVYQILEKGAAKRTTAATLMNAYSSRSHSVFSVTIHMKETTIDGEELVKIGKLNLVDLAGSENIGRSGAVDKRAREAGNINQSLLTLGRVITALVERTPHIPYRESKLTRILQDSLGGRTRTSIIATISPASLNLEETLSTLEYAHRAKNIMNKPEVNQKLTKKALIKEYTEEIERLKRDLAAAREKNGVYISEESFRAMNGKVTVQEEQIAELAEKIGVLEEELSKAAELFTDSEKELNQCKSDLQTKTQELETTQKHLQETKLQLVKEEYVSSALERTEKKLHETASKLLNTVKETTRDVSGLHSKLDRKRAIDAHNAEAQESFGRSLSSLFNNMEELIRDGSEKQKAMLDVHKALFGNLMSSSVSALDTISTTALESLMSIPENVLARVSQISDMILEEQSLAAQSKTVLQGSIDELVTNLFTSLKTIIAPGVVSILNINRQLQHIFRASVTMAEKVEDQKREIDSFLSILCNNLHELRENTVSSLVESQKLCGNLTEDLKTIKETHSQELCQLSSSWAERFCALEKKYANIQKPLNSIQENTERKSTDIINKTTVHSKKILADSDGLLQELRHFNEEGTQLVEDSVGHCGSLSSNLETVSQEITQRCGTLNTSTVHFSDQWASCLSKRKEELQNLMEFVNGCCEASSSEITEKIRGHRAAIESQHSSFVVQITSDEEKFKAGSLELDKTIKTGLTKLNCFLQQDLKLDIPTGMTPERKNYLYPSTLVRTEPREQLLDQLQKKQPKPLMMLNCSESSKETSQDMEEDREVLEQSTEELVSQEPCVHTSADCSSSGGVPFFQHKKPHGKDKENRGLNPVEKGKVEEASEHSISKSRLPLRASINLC
Outline: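 Glioma cells allowed to adhere 48 h, then treated 24 h (U138: 150 or 200 μM; C6: 50 or 100 μM). Fixed cells probed with rabbit anti-α-tubulin for 90 min, then FITC goat anti-rabbit for 1 h, with Hoechst nuclear counterstain. Monopolar spindles scored by confocal microscopy at 600×.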

C6 [4] = experiment: Cell cycle arrest in rat C6 cells assessed as accumulation at G2/M phase at 100 uM after 24 hrs by propidium iodide staining based flow cytometry; type: functional
Outline: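 Cells grown to semi-confluence, treated 24 h (U138: 150 or 200 μM; C6: 50 or 100 μM), washed twice in PBS pH 7.4, harvested and resuspended at 10^6 cells/ml in Tris-HCl pH 7.6, 3.5 mM trisodium citrate, 0.1% NP40, 100 μg/mL RNase, 50 μg/mL PI. After 15 min, sub-G1, G0/G1, S and G2/M fractions read by flow cytometry.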

U138-MG [5] = experiment: Antiproliferative activity against human U138MG cells after 24 hrs by MTS assay; type: functional, cell-based
Outline: (§2)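 Glioma cells grown in DMEM with penicillin/streptomycin and FBS (15% or 5%, by line), 37 °C, 5% CO2; seeded and grown to semi-confluence, then exposed 24 h to 5, 10, 25, 50 and 100 μM. MTS reagent added for 2 h; absorbance at 490 nm. Viability expressed as percent of untreated control (100%); means ± SD of three independent experiments.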

C6 [6] = experiment: Antiproliferative activity against rat C6 cells after 24 hrs by MTS assay; type: functional, cell-based; conditions: C6, 24 h; outline: as §2
[7] = Toxicity in Caenorhabditis elegans N2 L1 larva assessed as mortality incubated for 30 mins on rotator and measured after 24 hrs; type: organism-based; conditions: in vivo
Outline: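 Wild-type N2 worms kept on NGM plates seeded with E. coli OP50 at 20 °C and synchronized to L1 by bleaching. L1 larvae (2.500 worms per dose) exposed acutely to five doses from 6.25 to 200 mM, 20 °C, 30 min with constant rotation. Washed three times in M9, plated on OP50-seeded NGM, survivors counted at 24 h. LC50 derived from dose–response curves.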

U138-MG [8] = experiment: Antiproliferative activity against human U138MG cells assessed as reduction in cell viability at 100 uM after 24 hrs by MTS assay relative to control; type: functional; outline: as §2
[9] = molecular target: T2, Kinesin-like protein KIF11 (Homo sapiens) (UniProt P52732); conditions: 200 uM
T2 sequence (whole entry): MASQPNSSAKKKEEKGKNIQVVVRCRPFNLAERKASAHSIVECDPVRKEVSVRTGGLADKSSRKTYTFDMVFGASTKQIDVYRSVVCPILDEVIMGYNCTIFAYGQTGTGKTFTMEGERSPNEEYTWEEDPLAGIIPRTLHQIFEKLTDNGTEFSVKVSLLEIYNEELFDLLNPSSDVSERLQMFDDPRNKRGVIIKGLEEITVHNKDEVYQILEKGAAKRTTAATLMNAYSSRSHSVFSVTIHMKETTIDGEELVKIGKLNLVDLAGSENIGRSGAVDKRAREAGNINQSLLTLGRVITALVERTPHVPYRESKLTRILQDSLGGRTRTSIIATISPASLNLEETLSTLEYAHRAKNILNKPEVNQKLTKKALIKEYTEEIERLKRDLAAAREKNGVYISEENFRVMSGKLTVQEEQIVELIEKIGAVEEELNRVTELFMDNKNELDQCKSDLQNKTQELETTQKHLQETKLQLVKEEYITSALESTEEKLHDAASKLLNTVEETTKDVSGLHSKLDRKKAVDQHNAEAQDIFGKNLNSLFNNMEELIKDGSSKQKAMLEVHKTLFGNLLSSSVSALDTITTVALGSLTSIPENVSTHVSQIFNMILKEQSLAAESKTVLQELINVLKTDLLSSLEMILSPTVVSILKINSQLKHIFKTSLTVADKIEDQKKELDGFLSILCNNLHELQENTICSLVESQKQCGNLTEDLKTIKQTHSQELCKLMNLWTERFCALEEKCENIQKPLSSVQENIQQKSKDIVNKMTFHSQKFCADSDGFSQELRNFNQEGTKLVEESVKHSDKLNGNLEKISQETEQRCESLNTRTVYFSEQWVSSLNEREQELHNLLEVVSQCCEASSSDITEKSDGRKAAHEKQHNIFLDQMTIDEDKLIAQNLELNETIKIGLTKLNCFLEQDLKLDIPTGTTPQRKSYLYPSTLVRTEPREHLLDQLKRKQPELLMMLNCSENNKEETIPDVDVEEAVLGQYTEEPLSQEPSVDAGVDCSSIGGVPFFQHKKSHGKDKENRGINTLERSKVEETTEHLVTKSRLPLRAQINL

U138-MG [10] = experiment: Induction of apoptosis in human U138MG cells at 200 uM after 48 hrs by Annexin V/propidium iodide staining based flow cytometry; type: functional, cell-based; outline: as §1
C6 [11] = experiment: Antiproliferative activity against rat C6 cells assessed as reduction in cell viability at 100 uM after 24 hrs by MTS assay relative to control; type: functional; outline: as §2
C6 (Rattus norvegicus) = experiment: Cell cycle arrest in rat C6 cells assessed as accumulation at G2/M phase at 100 uM after 24 hrs by propidium iodide staining based flow cytometry relative to control

CCOC(=O)C1=C(C)NC(=S)NC1c1cccc(O)c1 (configuration not stated) [MONASTROL]
Activity (U138-MG [1]): Active | Activity (C6 [2]): Active | inhibition [3]: Active | Activity (C6 [4]): Active | IC50 (U138-MG [5]): > 0.2 mM | IC50 (C6 [6]): > 0.2 mM | LC50 at 24 h [7]: 80.1 mM | Activity (U138-MG [8]): 20.8% | inhibition [9]: Active | Activity (U138-MG [10]): Active | Activity (C6 [11]): Active | Activity (C6 (Rattus norvegicus)): 27.4%
